The values that follow come from ChEMBL document CHEMBL1154441, “Chemotherapy of leishmaniasis part-VIII: synthesis and bioevaluation of novel chalcones” (2008).

Common to all, as to format: functional
The subject of experiment [1] is Leishmania donovani. Put plainly: Antileishmanial activity against Leishmania donovani MHOM/IN/Dd8 amastigotes infected in mouse J774A.1 cells assessed as inhibition of parasitic growth at 2 ug/ml after 24 hrs by luciferase activity-based luminescence assay. The note with it: for percent inhibition of intracellular amastigote growth at 2 µg/mL: J774.A1, 24 h, read-out: INH. The method, boiled down:
(§1)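 Macrophages seeded 5 × 10⁴ per well in RPMI-1640 + 10% FCS, 37 °C, CO₂; after 24 h infected with stationary-phase luciferase-expressing promastigotes (2.5 × 10⁵ per well) that transform to amastigotes. Medium replaced with compound in complete medium, incubated 37 °C for 24 h or more; then PBS added, mixed 1:1 with Steady-Glo, shaken 1–2 min, luminescence read to give growth inhibition.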

The subject of experiment [2] is Leishmania donovani. Kind of experiment: Antileishmanial activity against Leishmania donovani MHOM/IN/Dd8 amastigotes infected in mouse J774A.1 cells assessed as inhibition of parasitic growth at 5 ug/ml after 24 hrs by luciferase activity-based luminescence assay. Conditions: for Percent inhibition of intracellular amastigote growth at 5 µg/mL: J774.A1, 24 h, read-out: INH. Summed up: as §1

Experiment [3] deals with Leishmania donovani. Put plainly: Antileishmanial activity against Leishmania donovani MHOM/IN/Dd8 promastigotes assessed as inhibition of parasitic growth at 5 ug/ml after 72 hrs by luciferase activity-based luminescence assay. Summed up: (§2)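 Late-log luciferase-transfected L. donovani promastigotes (kept at 25 ± 1 °C in medium 199 + 10% FCS under G418) seeded at 5 × 10⁵ per well in medium 199; exposed 72 h to serial dilutions of compound in DMSO, with parallel DMSO dilutions as controls. Aliquot mixed 1:1 with Steady-Glo reagent; luminescence read as RLU and growth inhibition derived from luciferase signal.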

Experiment [4] relates to Leishmania donovani. Put plainly: Antileishmanial activity against Leishmania donovani MHOM/IN/Dd8 promastigotes assessed as inhibition of parasitic growth at 2 ug/ml after 72 hrs by luciferase activity-based luminescence assay. The method, boiled down: as §2

The source made the active and inactive calls. The rule behind the calls is not given here.

One may read the inhibition as the relative decrease from the control value, in per cent. With `CC1=CCCC(C)(C)C1CCC(=O)/C=C/c1ccc(Cl)cc1` (configuration not stated), in experiment [1], the percent inhibition of intracellular amastigote growth at 2 µg/mL was 88%. Also, in experiment [2], the Percent inhibition of intracellular amastigote growth at 5 µg/mL was found to be 93%. In experiment [3], the inhibition at 5 µg/mL worked out at 100%. The inhibition at 2 µg/mL in experiment [4] was found to be 100%.

Take `CC1=CCCC(C)(C)C1CCC(=O)/C=C/c1cccc([N+](=O)[O-])c1` (configuration not stated): in experiment [2], the Percent inhibition of intracellular amastigote growth at 5 µg/mL amounted to 65%. The inhibition at 5 µg/mL in experiment [3] was determined as 99%. Also, the inhibition at 2 µg/mL in experiment [4] worked out at 98%.

Consider `COc1cc(/C=C/C(=O)CCC2C(C)=CCCC2(C)C)cc(OC)c1OC` (configuration not stated), for which the result in experiment [1] and in experiment [2] was inactive. In addition, the inhibition at 5 µg/mL in experiment [3] was 90%. In experiment [4], the inhibition at 2 µg/mL was found to be 50%.

For the compound `CC1=CCCC(C)(C)C1CCC(=O)/C=C/c1ccc(CO)o1` (configuration not stated), the result in experiment [1] and in experiment [2] was inactive. Moreover, the inhibition at 5 µg/mL in experiment [3] amounted to 93%. Moreover, in experiment [4], the inhibition at 2 µg/mL worked out at 65%.

Regarding `CC1=CCCC(C)(C)C1CCC(=O)/C=C/c1ccc(OCc2ccccc2)cc1` (configuration not stated), the outcome in experiment [2] was inactive. For the same compound, in experiment [3], the inhibition at 5 µg/mL came out at 100%. The inhibition at 2 µg/mL in experiment [4] was 61%.

In the case of `CC1=CCCC(C)(C)C1CCC(=O)/C=C/c1ccccc1[N+](=O)[O-]` (configuration not stated), the result in experiment [1] and in experiment [2] was inactive. Further, the inhibition at 5 µg/mL in experiment [3] came out at 53%. The inhibition at 2 µg/mL in experiment [4] turned out to be 34%.

As for `CC1=CCCC(C)(C)C1CCC(=O)/C=C/c1ccc(O)cc1` (configuration not stated), the result in experiment [1] and in experiment [2] was inactive. In experiment [3], the inhibition at 5 µg/mL stood at 100%. The inhibition at 2 µg/mL in experiment [4] worked out at 76%.

On to `CC1=CCCC(C)(C)C1CCC(=O)/C=C/c1ccc([N+](=O)[O-])cc1` (configuration not stated), for which, in experiment [1], the percent inhibition of intracellular amastigote growth at 2 µg/mL was determined as 74%. Besides, the Percent inhibition of intracellular amastigote growth at 5 µg/mL in experiment [2] stood at 80%. Besides, the inhibition at 5 µg/mL in experiment [3] was 99%. Moreover, in experiment [4], the inhibition at 2 µg/mL came to 95%.

Take `COc1ccc(/C=C/C(=O)CCC2C(C)=CCCC2(C)C)cc1` (configuration not stated): the percent inhibition of intracellular amastigote growth at 2 µg/mL in experiment [1] came out at 40%. The Percent inhibition of intracellular amastigote growth at 5 µg/mL in experiment [2] was determined as 81%. Also, the inhibition at 5 µg/mL in experiment [3] was found to be 98%. Besides, the inhibition at 2 µg/mL in experiment [4] was determined as 98%.

As to `COc1ccc(/C=C/C(=O)CCC2C(C)=CCCC2(C)C)cc1OC` (configuration not stated), the percent inhibition of intracellular amastigote growth at 2 µg/mL in experiment [1] stood at 79%. For the same compound, in experiment [2], the Percent inhibition of intracellular amastigote growth at 5 µg/mL was determined as 95%. Further, the inhibition at 5 µg/mL in experiment [3] is 100%. Besides, in experiment [4], the inhibition at 2 µg/mL came to 100%.

As to `CC1=CCCC(C)(C)C1CCC(=O)/C=C/c1cccnc1` (configuration not stated), in experiment [1], the percent inhibition of intracellular amastigote growth at 2 µg/mL came out at 33%. In experiment [2], the Percent inhibition of intracellular amastigote growth at 5 µg/mL was found to be 92%. For the same compound, the inhibition at 5 µg/mL in experiment [3] was 100%. In addition, in experiment [4], the inhibition at 2 µg/mL came out at 100%.
